Source: PMC4479701 (mBio, 2015)
≈ marks a conversion by molar mass, not a printed value. Where “and” joins values, the source holds several entries; their conditions need not be identical. Equal entries are not always repeated. Where two headings read alike, the source gives them in different places.

Experiments:
C. neoformans [1] = assay: NBD C6-ceramide staining; type: cell-based; conditions: 4 µg/ml; microscopy and FACS
Summary of the method: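 C. neoformans cells, untreated or treated with 4 µg/ml test compound, were fixed in 4% paraformaldehyde in PBS and washed. They were stained with NBD C6-ceramide for 16 h at 4°C, then incubated with 1% BSA at 4°C for 1 h to strip excess dye.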

Cryptococcus neoformans = assay: In vitro susceptibility testing; type: cell-based
[2] = system: various Cryptococcus species; assay: MIC; type: cell-based
Summary of the method: (§1)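 Inoculum prepared per CLSI M27-A3. Plates incubated at 37°C with 5% CO2 for 24 to 96 h. MIC was the lowest concentration inhibiting 50% of growth versus the drug-free control. Minimum fungicidal concentration was also measured: serial dilutions from wells were plated on YPD agar, and MFC was the lowest concentration yielding three or fewer colonies (99% of inoculum killed).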

C. neoformans [3] = assay: Mouse model of cryptococcosis, intravenous infection; type: in vivo, mouse (CBA/J); conditions: 1.2 mg/kg/day i.p.; 8 mice per group; vehicle 7.0 ± 1.1
[4] = system: S. cerevisiae RYO0622 strain; assay: IC100 prescreening; type: cell-based, Saccharomyces cerevisiae; conditions: solid SC medium, 2 days, 30°C
Summary of the method: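 S. cerevisiae RYO0622 cells (20 µl at OD600 10−4) spotted on solid SC medium alone, with DMSO, or with test compound at 67, 133, 266, 533 and 1,066 µg/ml in a 48-well plate. Incubation 2 days at 30°C in the dark. IC100 taken as the concentration giving 100% growth inhibition.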

Pneumocystis jirovecii = assay: In vitro testing against Pneumocystis, inhibition of ATP; type: cell-based; conditions: read-out: IC50 (percentage inhibition of ATP)
[5] = system: GlcCer synthesis in C. neoformans; assay: In vivo labeling with [3H]palmitate, TLC of GlcCer; type: cell-based; conditions: [3H]palmitate labeling
Aspergillus fumigatus = assay: In vitro susceptibility testing; type: cell-based
Summary of the method: as §1

Candida glabrata = assay: In vitro susceptibility testing; type: cell-based; conditions: FTL strains (10)
Summary of the method: as §1

[6] = In vivo toxicity, blood work; design: species or system mouse (CBA/J)
Summary of the method: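 Female CBA/J mice, 4 weeks old: five received 1.2 mg/kg/day test compound for 60 days, and three controls received a daily solvent injection. On day 60, blood was collected into one K2EDTA tube and one plain tube allowed to clot.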

Rhizopus oryzae = assay: In vitro susceptibility testing; type: cell-based; conditions: FTL strains (3)
Summary of the method: as §1

C. albicans = assay: Yeast-to-hypha differentiation; type: cell-based; conditions: 4 µg/ml
Summary of the method: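 C. albicans yeast and hyphal forms were counted after exposure to test compound and compared with drug-free controls. Twenty random fields, about 120 cells, were scored.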

C. neoformans cells = assay: In vitro passages, development of resistance; type: cell-based; conditions: 15 days of in vitro passages (120 generations), 10^6 cells/ml; data not shown
Candida spp. = assay: In vitro susceptibility; type: cell-based; conditions: most Candida spp. examined
Summary of the method: as §1

Pneumocystis murina = assay: In vitro testing against Pneumocystis, inhibition of ATP; type: cell-based; conditions: read-out: IC50 (percentage inhibition of ATP)
[7] = system: intracellular C. neoformans; assay: Intracellular effect in J774.16 macrophages; type: cell-based; conditions: 0.25, 1 or 4 µg/ml; dose dependent, 12 and 24 h
Summary of the method: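 J774.16 macrophages were co-incubated 1:1 with C. neoformans for 2 h, with complement and anti-capsular MAb 18B7 as opsonins. Wells were washed to remove extracellular yeast, then fresh DMEM with varying test compound concentrations was added, at 37°C, 5% CO2. Macrophages were lysed and plated for intracellular CFU.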

C. neoformans [8] = assay: Mouse model of cryptococcosis, intranasal infection; type: in vivo, mouse (CBA/J); conditions: 1.2 mg/kg/day i.p.
Summary of the method: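 Mice (10 per group) were infected by nasal inoculation of 20 µl containing 5 × 10^5 C. neoformans. Test compound was given i.p. at 1.2 mg/kg/day in 100 µl PBS with 0.4% DMSO, starting 2 h after inoculation. Survival followed up to 60 days. Organs of survivors were homogenized in 10 ml PBS, diluted serially 1:10, plated on YPD, and incubated at 30°C for 72 h for CFU.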

[9] = system: GlcCer synthesis in C. albicans cells; assay: GlcCer synthesis in C. albicans; type: cell-based; conditions: in vitro treatment; data not shown
P. murina = assay: Murine pneumocystosis, corticosteroid-immunosuppressed; type: in vivo, mouse (C3H/HeN)
Summary of the method: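 Corticosteroid-immunosuppressed mice were infected with P. murina by cohousing with seed mice for 2 weeks. […] Treatment lasted 13 days. Lung homogenate slides were stained with Diff-Quik for trophic forms and cresyl echt violet for asci.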

[10] = system: C. albicans, Candida parapsilosis, Paecilomyces variotii; assay: MIC, poor activity; type: cell-based
Summary of the method: as §1

Histoplasma capsulatum = type: cell-based
Candida parapsilosis = assay: In vitro susceptibility testing; type: cell-based
Summary of the method: as §1

Candida albicans = assay: In vitro susceptibility testing; type: cell-based
Summary of the method: as §1

[11] = system: S. cerevisiae deletion mutants; type: cell-based, Saccharomyces cerevisiae
C. albicans SC 5314 = assay: Mouse model of invasive candidiasis; type: in vivo, mouse (CBA/J); conditions: after 21 days of infection; 1.2 mg/kg/day i.p.; 8 mice per group
Summary of the method: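 Female CBA/J mice, 8 weeks old (8 per group), were infected i.v. with 100 µl containing 10^5 C. albicans SC-5314. Test compound was given i.p. at 1.2 mg/kg/day in 100 µl PBS with 0.4% DMSO immediately after inoculation; untreated mice received vehicle. Survival was monitored. Organs of survivors were homogenized in 10 ml PBS, diluted tenfold, and plated on YPD at 30°C for 72 h for CFU.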

C. neoformans [12] = assay: Transmission electron microscopy, intracellular vesicles; type: cell-based; conditions: 4 µg/ml, 6 h

**Q.** What does the source list for `Cc1ccccc1C(=O)NN=Cc1ccc(O)c(Br)c1` [BHBM, N′-(3-bromo-4-hydroxybenzylidene)-2-methylbenzohydrazide]?
**A.** NBD C6-ceramide staining (C. neoformans [1]): substantial accumulation; MIC range (Cryptococcus neoformans): 0.5−2 µg/ml and 1−2 µg/ml; MIC range (Cryptococcus neoformans; FTL strains (13)): 0.25−8 µg/ml; MIC [2]: 0.25 to 8 µg/mL (≈ 0.75 to 24 µM); survival, days postinfection (C. neoformans [3]): 11.1 ± 3.7 days; 100% inhibitory concentration (IC100) [4]: 133 µg/mL; IC50 (Pneumocystis jirovecii; 24 h): 0.912 µg/mL (≈ 2.74 µM); IC50 (Pneumocystis jirovecii; 48 h): 0.159 µg/mL (≈ 0.477 µM); IC50 (Pneumocystis jirovecii; 72 h): 0.074 µg/mL (≈ 0.222 µM); IC50 (Pneumocystis jirovecii; 96 h): 0.072 µg/mL (≈ 0.216 µM); synthesis of GlcCer [5]: significantly inhibited; MIC range (Aspergillus fumigatus; FTL strains (3)): >16 µg/mL; MIC range (Aspergillus fumigatus; MDPL strain (1)): 8 µg/mL (≈ 24 µM); MIC range (Candida glabrata): 0.125−2 µg/ml; all other blood parameters for liver and kidney function ([6]; after 60 days of treatment): normal; liver aspartate aminotransferase (AST) ([6]; after 60 days of treatment, 1.2 mg/kg/day, untreated 50 ± 9): 125 ± 75 U/liter; tolerability in animals ([6]; mouse, in vivo): well tolerated; MIC range (Rhizopus oryzae): 2 µg/mL (≈ 6 µM); yeast-to-hypha differentiation (C. albicans): significantly reduced; development of resistance (C. neoformans cells): did not develop resistance; in vitro susceptibility (Candida spp.): resistant; IC50 (Pneumocystis murina; 24 h): 1.02 µg/mL (≈ 3.06 µM); IC50 (Pneumocystis murina; 48 h): < 0.01 µg/mL; IC50 (Pneumocystis murina; 72 h): < 0.01 µg/mL; IC50 (Pneumocystis murina; 96 h): 2.02 µg/mL (≈ 6.06 µM); intracellular replication of C. neoformans inside macrophages (CFU) [7]: significantly decreased; brain tissue burden (CFU) (C. neoformans [8]): eradication of fungal cells; lung tissue burden (CFU) (C. neoformans [8]): decrease of fungal load; mice surviving C. neoformans infection (C. neoformans [8]; up to 60 days, 10 mice per group): 90%; GlcCer synthesis [9]: inhibited GlcCer synthesis in a dose-dependent manner; number of asci or nuclei in lung homogenates (P. murina; 13 days of treatment, versus vehicle-treated negative control): No significant differences; survival (P. murina; BHBM 3.2 mg/kg/day i.p., 13 days, versus untreated): survived significantly longer; MIC [10]: > 32 µg/mL; MIC range (Histoplasma capsulatum): 0.125−1 µg/ml; MIC range (Candida parapsilosis; MDPL strains (3)): >32 µg/mL; MIC range (Candida parapsilosis; QC FTL strains): >16 µg/mL; MIC range (Candida albicans; FTL strains (3)): >32 µg/mL; MIC range (Candida albicans; MDPL strains (5)): >32 µg/mL; resistance of Δsla2 mutant [11]: not resistant; growth of Δapl5, Δcos111, Δmkk1, Δste2 mutants compared with parent strain ([11]; BHBM in the range of 11 to 92 µg/ml, 24 h, 30°C): increased resistance; mice still alive (C. albicans SC 5314): 62.5%; volume occupied by the intracellular vesicles (C. neoformans [12]; P <0.05): significant increase; numbers of vesicles per square micrometer of cell surface area (C. neoformans [12]; untreated 0.33 ± 0.36): 0.84 ± 0.58
